According to paper PMC4885662 (The Laryngoscope, 2014):
Read-outs that look alike come from different tables or passages of the source.

Key:
guinea pigs [1] = format: in vivo, guinea pig; conditions: for Click threshold shift, difference as compared to the control group: single shot, vs water for injection ear
guinea pigs [2] = format: in vivo, guinea pig; conditions: for Hearing threshold at 4 kHz / Hearing threshold at 8 kHz / Hearing threshold at 16 kHz / Hearing threshold at 32 kHz / Mean hearing threshold at 1 kHz / Mean hearing threshold at 2 kHz: day 28
outer hair cells = assay: Outer hair cell counts in organ of Corti whole-mounts; format: in vivo, guinea pig; conditions: for Outer hair cell counts, 2nd turn / Outer hair cell counts, 3rd turn / Outer hair cell counts, apex / Outer hair cell counts, basal turn: after day 28
Outline: (§1)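 Guinea pigs were dosed intratympanically (bulla filled; water for injection in the opposite ear) or intraperitoneally daily for 3 days. After the day-28 audiometry they were perfused with 4% buffered PFA. Cochleae were decapsulated and stained 30 min at room temperature with phalloidin-TRITC (0.3 µg/ml) and Hoechst 33342 (0.05 mg/ml), then imaged by confocal microscopy. Hair cells were counted in 3 random 200 μm segments per turn, as viable/(viable+missing) percentage.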

inner hair cells = assay: Inner hair cell counts in organ of Corti whole-mounts; format: in vivo, guinea pig; conditions: 1.5 mg/kg systemic; after day 28
Outline: as §1

[3] = Body weight after systemic application; format: in vivo, guinea pig
peritoneum = assay: Histologic analysis of the peritoneum after i.p. application; format: in vivo, guinea pig; conditions: selected animals
[4] = cited from earlier work

CNCC(Cl)c1ccc(OC(C)=O)cc1.Cl (centres unmarked) [CpdA, 2-(4-acetoxyphenyl)-2-chloro-N-methyl-ethylammonium chloride]
Click threshold shift, difference as compared to the control group (guinea pigs [1]; 1 mM IT): 28 dB | Difference in click threshold shift vs control, day 28 (guinea pigs [1]; 1 mM IT): 19 dB | Change in click hearing thresholds as compared to baseline (guinea pigs [1]; 1.5 mg/kg intraperitoneally on three consecutive days): did not result in clinically relevant or statistically significant changes | Change in click hearing thresholds as compared to baseline (guinea pigs [1]; 4.5 mg/kg intraperitoneally on three consecutive days): did not result in clinically relevant or statistically significant changes | Click threshold shift, difference as compared to the control group (guinea pigs [1]; 10 mM IT): 21 dB | Difference in click threshold shift vs control, day 28 (guinea pigs [1]; 10 mM IT): 12 dB | Hearing threshold at 4 kHz (guinea pigs [2]; 1 mM IT): 57.5 dB SPL | Hearing threshold at 8 kHz (guinea pigs [2]; 1 mM IT): 40.8 dB SPL | Hearing threshold at 16 kHz (guinea pigs [2]; 1 mM IT): 32.5 dB SPL | Hearing threshold at 32 kHz (guinea pigs [2]; 1 mM IT): 50 dB SPL | Mean hearing threshold at 1 kHz (guinea pigs [2]; 1 mM IT): 56.7 dB SPL | Mean hearing threshold at 2 kHz (guinea pigs [2]; 1 mM IT): 55 dB | Frequency-specific ABR threshold shift vs baseline (guinea pigs [2]; 1.5 mg/kg intraperitoneally, day 21, p=0.048): 5 dB | Hearing threshold at 4 kHz (guinea pigs [2]; 10 mM IT): 49.2 dB SPL | Hearing threshold at 8 kHz (guinea pigs [2]; 10 mM IT): 35 dB SPL | Hearing threshold at 16 kHz (guinea pigs [2]; 10 mM IT): 35 dB SPL | Hearing threshold at 32 kHz (guinea pigs [2]; 10 mM IT): 66.7 dB SPL | Mean hearing threshold at 1 kHz (guinea pigs [2]; 10 mM IT): 44.2 dB SPL | Mean hearing threshold at 2 kHz (guinea pigs [2]; 10 mM IT): 40 dB | Outer hair cell counts, 2nd turn (outer hair cells; 1 mM IT): 99.5 ± 1.3% | Outer hair cell counts, 3rd turn (outer hair cells; 1 mM IT): 99.0 ± 3.5% | Outer hair cell counts, apex (outer hair cells; 1 mM IT): 95.2 ± 7.5% | Outer hair cell counts, basal turn (outer hair cells; 1 mM IT): 99.5 ± 1.4% | Outer hair cell counts, 2nd turn (outer hair cells; 1.5 mg/kg systemic): 99.8 ± 1.3% | Outer hair cell counts, 3rd turn (outer hair cells; 1.5 mg/kg systemic): 97.7 ± 6.4% | Outer hair cell counts, apex (outer hair cells; 1.5 mg/kg systemic): 93.8 ± 9.3% | Outer hair cell counts, basal turn (outer hair cells; 1.5 mg/kg systemic): 99.6 ± 1.2% | Outer hair cell counts, 2nd turn (outer hair cells; 4.5 mg/kg systemic): 99.7 ± 1.3% | Outer hair cell counts, 3rd turn (outer hair cells; 4.5 mg/kg systemic): 98.5 ± 3.5% | Outer hair cell counts, apex (outer hair cells; 4.5 mg/kg systemic): 98.5 ± 3.0% | Outer hair cell counts, basal turn (outer hair cells; 4.5 mg/kg systemic): 99.9 ± 0.6% | Outer hair cell counts, 2nd turn (outer hair cells; 10 mM IT): 98.4 ± 2.4% | Outer hair cell counts, 3rd turn (outer hair cells; 10 mM IT): 98.8 ± 3.3% | Outer hair cell counts, apex (outer hair cells; 10 mM IT): 97.7 ± 4.2% | Outer hair cell counts, basal turn (outer hair cells; 10 mM IT): 99.6 ± 1.3% | Loss of outer or inner hair cells (outer hair cells; any of the treatment groups (IT and systemic)): did not result in a statistically significant loss | Inner hair cell counts, 2nd turn (inner hair cells): 99.6 ± 1.3% | Inner hair cell counts, 3rd turn (inner hair cells): 99.7 ± 1.2% | Body weight [3]: weight loss was also observed | Histologic analysis of the peritoneum (peritoneum): did not show any inflammatory or necrotic alterations | Stability in buffered solutions [4]: instability
